Source: ChEMBL document CHEMBL3396987, “Discovery and structure-activity relationship studies of N6-benzoyladenine derivatives as novel BRD4 inhibitors” (Bioorg Med Chem, 2015)
Calls of active or inactive are those of the source. The rule behind the calls is not given here.

Legend:
[1] = target: T1, Bromodomain-containing protein 4 (Homo sapiens, UniProt O60885); assay: Inhibition of BRD4 bromodomain-1 (unknown origin) by europium based LANCE TR-FRET assay
[2] = target: T1, Bromodomain-containing protein 4; conditions: at 100 µM
[3] = target: T1, Bromodomain-containing protein 4; assay: Inhibition of BRD4 bromodomain-1 (unknown origin) at 300 uM by europium based LANCE TR-FRET assay
In short: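 Run with a commercial BRD4 bromodomain 1 TR-FRET assay kit, read out as europium-based LANCE time-resolved fluorescence resonance energy transfer.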

SMILES	IC50 [1] [µM]	inhibition [2]	inhibition [3] [%]
CN(C)c1ccccc1C(=O)Nc1ncnc2[nH]cnc12	5.6		
COc1cccc(C(=O)Nc2ncnc3[nH]cnc23)c1OC	78.6		
O=C(c1ccccc1)N(C(=O)c1ccccc1)c1ccncn1		11%	< 50
O=C(Nc1cccc2ncccc12)c1ccccc1		16.4%	< 50
O=C(Nc1ncnc2nc[nH]c12)c1ccccc1	34.2		
CCCOc1ccccc1C(=O)Nc1ncnc2[nH]cnc12	20		
COc1ccc(C(=O)Nc2ncnc3[nH]cnc23)c(OC)c1		40.8%	< 50
COc1cc(OC)cc(C(=O)Nc2ncnc3[nH]cnc23)c1	17.9		
O=C(Nc1ccncn1)c1ccccc1		5.8%	< 50
O=C(Nc1ncnc2[nH]cnc12)c1cccc(Br)c1		44.5%	< 50
Cc1ccccc1C(=O)Nc1ncnc2[nH]cnc12		40.4%	< 50
c1ccc(CNc2ncnc3[nH]cnc23)cc1		inactive	
COc1ccccc1C(=O)Nc1ncnc2[nH]cnc12	16		
O=C(Nc1ncnc2[nH]cnc12)c1ccccc1Br		39%	< 50
COc1ccc(OC)c(C(=O)Nc2ncnc3[nH]cnc23)c1	7.2		
COc1ccc(C(=O)Nc2ncnc3[nH]cnc23)cc1	34.5		
Cc1n[nH]c(C)c1CN1C(=O)c2ccccc2C1=O		inactive	
COc1ccc(C(=O)Nc2ncnc3[nH]cnc23)cc1OC	7.8		
O=C(Nc1cccc2[nH]cnc12)c1ccccc1		4.8%	< 50
COc1cc(OC)c(C(=O)Nc2ncnc3[nH]cnc23)cc1OC	0.427		
O=C1CCC(N2C(=O)c3ccccc3C2=O)C(=O)N1 (stereo unspecified)		inactive	
Cc1noc(C)c1N1C(=O)c2ccccc2C1=O		inactive	
COc1cccc(OC)c1C(=O)Nc1ncnc2[nH]cnc12		11.5%	< 50
O=C(Nc1cccc2c1ncn2C(=O)c1ccccc1)c1ccccc1		7.2%	< 50
O=C(Nc1ncnc2[nH]cnc12)c1ccc(Br)cc1		36.7%	< 50
COc1cccc(C(=O)Nc2ncnc3[nH]cnc23)c1	63		
CSc1ccccc1C(=O)Nc1ncnc2[nH]cnc12	29.7		
C/C(=C\CNc1ncnc2[nH]cnc12)CO		inactive	
Cn1cnc2c(NC(=O)c3ccccc3)ncnc21		3.7%	< 50
